Test results from ChEMBL document CHEMBL5653631, “A Potent and Selective ULK1 Inhibitor Suppresses Autophagy and Sensitizes Cancer Cells to Nutrient Stress” (iScience, 2018).
The source made the active and inactive calls. No cut-off for these calls is given here.

Assays:
[1] = target: Serine/threonine-protein kinase 35 (Homo sapiens) (UniProt Q8TDR2); assay: Inhibition of human recombinant CLIK1 at 500 nM related to control ULK1
[2] = target: T1, Mitogen-activated protein kinase kinase kinase 7 (Homo sapiens) (UniProt O43318); assay: Inhibition of human recombinant TAK1 at 500 nM related to control ULK1
T1 sequence (whole entry): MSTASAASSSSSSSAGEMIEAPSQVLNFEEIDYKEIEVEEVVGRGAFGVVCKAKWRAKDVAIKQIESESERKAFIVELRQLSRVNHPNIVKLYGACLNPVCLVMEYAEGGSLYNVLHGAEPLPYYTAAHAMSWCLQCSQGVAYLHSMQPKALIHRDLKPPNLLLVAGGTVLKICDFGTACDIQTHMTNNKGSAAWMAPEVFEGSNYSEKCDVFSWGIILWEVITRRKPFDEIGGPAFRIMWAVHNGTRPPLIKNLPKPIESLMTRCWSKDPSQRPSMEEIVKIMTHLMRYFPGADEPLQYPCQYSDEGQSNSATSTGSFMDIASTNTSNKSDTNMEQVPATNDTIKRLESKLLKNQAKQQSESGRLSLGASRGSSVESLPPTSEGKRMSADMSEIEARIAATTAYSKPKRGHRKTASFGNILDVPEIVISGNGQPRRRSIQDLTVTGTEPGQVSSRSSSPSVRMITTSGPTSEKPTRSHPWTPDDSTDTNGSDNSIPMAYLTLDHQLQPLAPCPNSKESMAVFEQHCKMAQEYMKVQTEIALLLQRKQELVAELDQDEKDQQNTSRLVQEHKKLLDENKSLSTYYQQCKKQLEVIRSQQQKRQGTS

[3] = target: NT-3 growth factor receptor (Homo sapiens) (UniProt Q16288); assay: Inhibition of human recombinant TRKC at 15 nM in presence of ATP by radiometric assay relative to control
[4] = target: Leucine-rich repeat serine/threonine-protein kinase 2 (Homo sapiens) (UniProt Q5S007); assay: Inhibition of human recombinant LRRK2 at 15 nM related to control ULK1
[5] = target: Serine/threonine-protein kinase MARK1 (Homo sapiens) (UniProt Q9P0L2); assay: Inhibition of human recombinant MARK1 at 15 nM related to control ULK1
[6] = target: T2, Serine/threonine-protein kinase Nek2 (Homo sapiens) (UniProt P51955); assay: Inhibition of human recombinant NEK2 at 15 nM related to control ULK1
T2 sequence (whole entry): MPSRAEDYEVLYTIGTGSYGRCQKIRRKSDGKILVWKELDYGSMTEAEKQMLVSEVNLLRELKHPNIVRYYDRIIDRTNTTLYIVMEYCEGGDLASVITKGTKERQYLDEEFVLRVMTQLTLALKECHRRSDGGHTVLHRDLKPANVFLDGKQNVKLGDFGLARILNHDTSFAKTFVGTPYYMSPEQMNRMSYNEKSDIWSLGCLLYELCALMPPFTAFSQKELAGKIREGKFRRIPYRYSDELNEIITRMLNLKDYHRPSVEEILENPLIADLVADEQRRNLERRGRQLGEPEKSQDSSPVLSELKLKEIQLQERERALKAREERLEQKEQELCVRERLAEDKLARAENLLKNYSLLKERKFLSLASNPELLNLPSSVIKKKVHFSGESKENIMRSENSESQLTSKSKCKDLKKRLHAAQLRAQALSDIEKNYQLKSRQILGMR

U2OS = assay: Inhibition of autophagy in human U2OS cells assessed as ATG12-positive puncta formation at 5 uM incubated for 2.5 hrs in presence of AZD8055 by Fluorescent microscopy based analysis; format: functional, cell-based
Procedure, shortened: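 U2OS cells treated 2.5 hr with vehicle or 100 nM AZD8055, with or without 5 μM inhibitor; fixed and immunostained for endogenous ATG12; ATG12-positive puncta (phagophores) assessed by fluorescence microscopy.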

[7] = target: Cyclin-dependent kinase-like 1 (Homo sapiens) (UniProt Q00532); assay: Inhibition of human recombinant CDKL1 at 40 nM in presence of ATP by radiometric assay relative to control
[8] = target: MAP kinase-activated protein kinase 2 (Homo sapiens) (UniProt P49137); assay: Inhibition of human recombinant MAPKAPK2 at 40 nM in presence of ATP by radiometric assay relative to control
[9] = target: T3, Serine/threonine-protein kinase Chk1 (Homo sapiens) (UniProt O14757); assay: Inhibition of human recombinant CHK1 at 40 nM related to control ULK1
T3 sequence (whole entry): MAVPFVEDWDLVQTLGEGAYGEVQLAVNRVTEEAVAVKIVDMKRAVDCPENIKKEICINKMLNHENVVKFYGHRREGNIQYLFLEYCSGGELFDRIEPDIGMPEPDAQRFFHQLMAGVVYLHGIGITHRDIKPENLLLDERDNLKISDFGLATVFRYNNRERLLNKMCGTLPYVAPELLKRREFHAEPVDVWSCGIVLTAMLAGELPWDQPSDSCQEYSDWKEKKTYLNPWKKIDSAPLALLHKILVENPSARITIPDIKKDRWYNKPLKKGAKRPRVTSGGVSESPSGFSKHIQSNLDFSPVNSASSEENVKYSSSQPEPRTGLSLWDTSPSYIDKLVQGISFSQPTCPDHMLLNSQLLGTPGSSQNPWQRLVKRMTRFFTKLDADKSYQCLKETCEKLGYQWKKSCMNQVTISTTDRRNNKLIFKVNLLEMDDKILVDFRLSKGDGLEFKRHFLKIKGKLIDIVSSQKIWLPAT

[10] = target: Tyrosine-protein kinase Yes (Homo sapiens) (UniProt P07947); assay: Inhibition of human recombinant YES at 40 nM related to control ULK1
[11] = target: Mitogen-activated protein kinase kinase kinase 20 (Homo sapiens) (UniProt Q9NYL2); assay: Inhibition of human recombinant ZAK at 40 nM related to control ULK1
[12] = target: 3-phosphoinositide-dependent protein kinase 1 (Homo sapiens) (UniProt O15530); assay: Inhibition of human recombinant PDK1 at 40 nM related to control ULK1
Sequence of 3-phosphoinositide-dependent protein kinase 1 (Homo sapiens) (O15530 whole entry, looked up): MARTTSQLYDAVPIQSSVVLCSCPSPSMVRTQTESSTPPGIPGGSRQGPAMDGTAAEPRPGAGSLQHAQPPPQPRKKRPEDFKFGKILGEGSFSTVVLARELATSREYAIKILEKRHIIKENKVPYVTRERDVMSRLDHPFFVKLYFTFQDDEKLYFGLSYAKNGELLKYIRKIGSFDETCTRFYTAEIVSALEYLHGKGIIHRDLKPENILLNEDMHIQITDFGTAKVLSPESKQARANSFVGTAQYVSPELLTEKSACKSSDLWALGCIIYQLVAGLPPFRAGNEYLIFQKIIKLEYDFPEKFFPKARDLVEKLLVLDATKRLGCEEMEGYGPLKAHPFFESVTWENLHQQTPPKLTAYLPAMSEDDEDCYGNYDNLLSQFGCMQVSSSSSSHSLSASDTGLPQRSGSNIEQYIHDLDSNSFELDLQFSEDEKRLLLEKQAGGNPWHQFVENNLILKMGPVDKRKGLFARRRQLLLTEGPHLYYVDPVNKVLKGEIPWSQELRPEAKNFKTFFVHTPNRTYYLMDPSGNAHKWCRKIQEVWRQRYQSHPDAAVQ

Sequence of Serine/threonine-protein kinase MARK1 (Homo sapiens) (Q9P0L2 whole entry, looked up): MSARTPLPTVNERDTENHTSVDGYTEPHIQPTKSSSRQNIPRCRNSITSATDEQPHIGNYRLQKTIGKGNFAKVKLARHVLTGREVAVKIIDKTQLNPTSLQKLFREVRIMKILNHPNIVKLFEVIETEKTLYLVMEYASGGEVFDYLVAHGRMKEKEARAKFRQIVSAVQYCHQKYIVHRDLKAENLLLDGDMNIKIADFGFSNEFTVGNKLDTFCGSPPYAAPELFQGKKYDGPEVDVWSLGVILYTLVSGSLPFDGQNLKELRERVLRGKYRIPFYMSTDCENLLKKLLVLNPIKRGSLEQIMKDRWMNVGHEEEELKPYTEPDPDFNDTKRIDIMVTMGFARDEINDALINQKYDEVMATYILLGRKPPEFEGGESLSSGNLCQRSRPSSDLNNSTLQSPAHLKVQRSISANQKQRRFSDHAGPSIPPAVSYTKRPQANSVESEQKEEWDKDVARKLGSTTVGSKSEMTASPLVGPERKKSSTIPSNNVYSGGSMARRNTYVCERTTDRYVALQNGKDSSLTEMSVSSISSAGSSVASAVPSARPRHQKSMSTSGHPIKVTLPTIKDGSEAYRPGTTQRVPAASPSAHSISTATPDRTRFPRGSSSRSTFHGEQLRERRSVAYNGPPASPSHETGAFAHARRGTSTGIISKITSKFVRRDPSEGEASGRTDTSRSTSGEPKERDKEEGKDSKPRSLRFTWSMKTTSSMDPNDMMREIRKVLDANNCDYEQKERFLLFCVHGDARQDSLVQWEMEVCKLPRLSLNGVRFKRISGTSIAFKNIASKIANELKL
Sequence of NT-3 growth factor receptor (Homo sapiens) (Q16288 32-839 limits assumed): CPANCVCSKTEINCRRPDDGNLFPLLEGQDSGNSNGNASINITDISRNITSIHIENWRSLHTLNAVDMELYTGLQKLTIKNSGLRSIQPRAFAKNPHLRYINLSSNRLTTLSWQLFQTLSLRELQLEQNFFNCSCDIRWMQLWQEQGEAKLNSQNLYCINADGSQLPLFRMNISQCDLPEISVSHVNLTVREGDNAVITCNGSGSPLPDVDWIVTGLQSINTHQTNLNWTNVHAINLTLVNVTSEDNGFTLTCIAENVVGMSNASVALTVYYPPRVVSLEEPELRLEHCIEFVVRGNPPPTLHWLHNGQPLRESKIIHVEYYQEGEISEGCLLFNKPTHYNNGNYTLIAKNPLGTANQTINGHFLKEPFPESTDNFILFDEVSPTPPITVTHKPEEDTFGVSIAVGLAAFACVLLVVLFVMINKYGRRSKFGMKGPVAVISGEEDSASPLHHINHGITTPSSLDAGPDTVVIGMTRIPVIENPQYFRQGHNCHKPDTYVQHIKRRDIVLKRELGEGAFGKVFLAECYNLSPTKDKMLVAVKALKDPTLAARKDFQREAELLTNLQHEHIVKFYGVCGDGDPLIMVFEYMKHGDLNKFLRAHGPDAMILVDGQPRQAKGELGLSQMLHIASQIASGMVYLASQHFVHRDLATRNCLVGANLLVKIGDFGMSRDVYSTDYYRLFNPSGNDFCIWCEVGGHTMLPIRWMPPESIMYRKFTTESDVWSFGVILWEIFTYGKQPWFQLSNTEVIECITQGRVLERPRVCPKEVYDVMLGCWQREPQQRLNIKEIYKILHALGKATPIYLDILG
Sequence of Mitogen-activated protein kinase kinase kinase 20 (Homo sapiens) (Q9NYL2 2-800 limits assumed): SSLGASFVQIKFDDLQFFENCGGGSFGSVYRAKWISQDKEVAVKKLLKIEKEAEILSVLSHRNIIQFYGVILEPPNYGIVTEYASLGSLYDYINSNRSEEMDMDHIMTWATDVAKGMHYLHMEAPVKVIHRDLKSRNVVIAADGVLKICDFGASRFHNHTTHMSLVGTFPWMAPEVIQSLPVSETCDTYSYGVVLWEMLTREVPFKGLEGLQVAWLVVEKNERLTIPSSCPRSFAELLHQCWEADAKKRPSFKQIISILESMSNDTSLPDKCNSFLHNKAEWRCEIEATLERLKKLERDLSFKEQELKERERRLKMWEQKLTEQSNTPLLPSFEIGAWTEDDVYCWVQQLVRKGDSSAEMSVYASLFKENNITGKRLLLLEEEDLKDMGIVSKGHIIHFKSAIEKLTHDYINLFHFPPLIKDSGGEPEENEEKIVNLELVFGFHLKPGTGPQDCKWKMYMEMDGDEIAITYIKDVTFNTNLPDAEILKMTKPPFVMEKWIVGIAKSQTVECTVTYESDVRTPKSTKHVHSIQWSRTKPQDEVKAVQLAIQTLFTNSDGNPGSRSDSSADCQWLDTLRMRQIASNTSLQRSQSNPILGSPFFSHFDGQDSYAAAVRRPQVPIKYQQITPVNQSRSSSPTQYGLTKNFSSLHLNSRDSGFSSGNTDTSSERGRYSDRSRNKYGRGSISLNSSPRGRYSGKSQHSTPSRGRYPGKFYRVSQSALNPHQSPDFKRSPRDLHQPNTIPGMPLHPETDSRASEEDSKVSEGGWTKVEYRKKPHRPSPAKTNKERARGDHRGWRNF
Sequence of Cyclin-dependent kinase-like 1 (Homo sapiens) (Q00532 whole entry): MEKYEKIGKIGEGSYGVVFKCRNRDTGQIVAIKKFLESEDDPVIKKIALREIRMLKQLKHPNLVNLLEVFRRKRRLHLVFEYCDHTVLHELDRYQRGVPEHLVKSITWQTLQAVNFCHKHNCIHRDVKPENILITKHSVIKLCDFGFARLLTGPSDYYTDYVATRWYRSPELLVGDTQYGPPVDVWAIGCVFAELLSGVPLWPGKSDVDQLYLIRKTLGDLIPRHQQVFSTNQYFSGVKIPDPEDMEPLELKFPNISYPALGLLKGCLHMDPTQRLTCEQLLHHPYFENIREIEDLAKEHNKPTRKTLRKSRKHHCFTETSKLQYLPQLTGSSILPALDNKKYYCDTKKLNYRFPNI
Sequence of Tyrosine-protein kinase Yes (Homo sapiens) (P07947 2-543 limits assumed): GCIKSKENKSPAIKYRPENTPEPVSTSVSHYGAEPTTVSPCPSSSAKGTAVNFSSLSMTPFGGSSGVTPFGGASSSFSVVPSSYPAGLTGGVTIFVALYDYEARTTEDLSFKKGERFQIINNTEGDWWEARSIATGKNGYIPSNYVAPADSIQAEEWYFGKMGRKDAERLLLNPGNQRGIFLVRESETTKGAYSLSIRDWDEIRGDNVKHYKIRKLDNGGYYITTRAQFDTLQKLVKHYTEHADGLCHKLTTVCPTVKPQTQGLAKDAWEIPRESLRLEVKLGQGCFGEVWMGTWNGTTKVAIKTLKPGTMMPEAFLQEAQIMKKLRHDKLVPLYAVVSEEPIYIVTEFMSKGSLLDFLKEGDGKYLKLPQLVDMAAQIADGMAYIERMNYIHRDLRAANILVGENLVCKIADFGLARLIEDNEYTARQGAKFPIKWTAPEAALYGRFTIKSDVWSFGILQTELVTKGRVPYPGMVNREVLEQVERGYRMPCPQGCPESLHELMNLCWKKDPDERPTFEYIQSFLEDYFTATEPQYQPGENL
Sequence of MAP kinase-activated protein kinase 2 (Homo sapiens) (P49137 whole entry, looked up): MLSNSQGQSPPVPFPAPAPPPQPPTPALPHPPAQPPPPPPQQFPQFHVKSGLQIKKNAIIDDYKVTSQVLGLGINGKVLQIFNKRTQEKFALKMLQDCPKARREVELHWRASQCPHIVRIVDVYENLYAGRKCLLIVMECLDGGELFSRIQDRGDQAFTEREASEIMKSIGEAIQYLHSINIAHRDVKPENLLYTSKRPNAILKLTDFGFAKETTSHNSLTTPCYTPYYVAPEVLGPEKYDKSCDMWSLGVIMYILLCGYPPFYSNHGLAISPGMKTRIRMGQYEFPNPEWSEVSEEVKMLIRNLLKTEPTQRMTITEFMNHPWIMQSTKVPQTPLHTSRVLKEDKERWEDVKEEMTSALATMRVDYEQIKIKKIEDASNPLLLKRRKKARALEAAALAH
Sequence of Serine/threonine-protein kinase 35 (Homo sapiens) (Q8TDR2 whole entry): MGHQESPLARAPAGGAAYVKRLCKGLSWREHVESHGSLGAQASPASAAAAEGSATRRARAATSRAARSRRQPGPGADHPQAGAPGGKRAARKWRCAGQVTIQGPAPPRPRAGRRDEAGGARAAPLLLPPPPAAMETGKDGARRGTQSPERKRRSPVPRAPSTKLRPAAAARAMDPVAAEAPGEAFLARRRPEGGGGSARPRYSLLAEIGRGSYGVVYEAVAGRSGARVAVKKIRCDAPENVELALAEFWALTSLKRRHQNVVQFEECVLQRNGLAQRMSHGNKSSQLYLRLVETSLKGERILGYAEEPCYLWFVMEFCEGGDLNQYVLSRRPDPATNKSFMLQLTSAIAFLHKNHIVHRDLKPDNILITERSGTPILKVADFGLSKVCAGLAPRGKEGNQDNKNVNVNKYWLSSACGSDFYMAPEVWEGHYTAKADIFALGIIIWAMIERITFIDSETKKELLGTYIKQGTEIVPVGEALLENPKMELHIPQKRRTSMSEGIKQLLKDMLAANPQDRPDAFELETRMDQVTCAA

SMILES: CNC(=O)c1ccccc1Oc1nc(Nc2cc(OC)c(OC)c(OC)c2)ncc1Br
- fold change (FC) [1]: 0.04
- fold change (FC) [2]: 0.03

SMILES: CC(C)[C@H](NC(=O)c1cc(-c2cnn3cc(-c4ccc(OCCN5CCCCC5)cc4)cnc23)cs1)C(F)(F)F
- inhibition [3]: 0%
- fold change (FC) [4]: 0.03
- fold change (FC) [5]: 0.61
- fold change (FC) [6]: 0.14

SMILES: O=C(N[C@@H](C1CC1)C(F)(F)F)c1cc(-c2cnn3cc(-c4ccc(F)cc4)cnc23)cs1
- inhibition (U2OS): Active
- inhibition [7]: 15%
- inhibition [8]: 0%
- fold change (FC) [9]: 0
- fold change (FC) [10]: 0.32
- fold change (FC) [11]: 0
- fold change (FC) [12]: 0
